# Measurements of several laboratories.
# Protocols differ between the studies behind these lines.
# SIRT6: NAD-dependent protein deacylase sirtuin-6 (SIRT6, Homo sapiens, UniProt Q8N6T7)
# FYN: Tyrosine-protein kinase Fyn (FYN, Homo sapiens, UniProt P06241)
# ALK: ALK tyrosine kinase receptor (ALK, Homo sapiens, UniProt Q9UM73)
# CCR2: C-C chemokine receptor type 2 (CCR2, Homo sapiens, UniProt P41597)
SMILES,target,read-out,mode,method,IC50 [µM]
NC(=O)c1ccc(C(=O)NOCc2ccc(Sc3cccc(C(F)(F)F)c3)c(C(F)(F)F)c2)cc1,SIRT6,enzyme activity,inhibitor,fluorescence,1.1
COc1cc2nccc(Oc3ccc(NC(=O)c4cc5c(n(-c6ccccc6)c4=O)CCCC5=O)nc3)c2cc1OC,FYN,enzyme activity in cells,inhibitor,ATP luminescence,> 0.1
Cc1cc(-c2cc(C#N)ccc2O[C@@H]2C[C@]2(CN)c2ccc(F)cc2F)n[nH]1 (racemic),ALK,enzyme activity,inhibitor,TR-FRET,0.029
Nc1nonc1-n1cc(C(=O)N/N=C/c2ccco2)nn1,SIRT6,enzyme activity,inhibitor,fluorescence,14
O=C(Nc1ccn(Cc2ccc(O)cc2C(F)(F)F)n1)c1c(F)cccc1F,"Transient receptor potential cation channel subfamily V member 4 (Trpv4, Rattus norvegicus, UniProt Q9ERZ8)",ion current,,,> 10
COc1ccccc1CONC(=O)c1ccc(C(N)=O)cc1,SIRT6,enzyme activity,inhibitor,fluorescence,61.7
COC[C@]1(c2ccc(F)cc2F)C[C@H]1Oc1ccc(C#N)cc1-c1cc(C)[nH]n1 (racemic),ALK,enzyme activity,inhibitor,TR-FRET,0.043
NC(=O)c1ccc(C(=O)NOCc2ccccc2Cl)cc1,SIRT6,enzyme activity,inhibitor,fluorescence,11.4
CCc1ccc(/C=N/n2c(C)nc3ccc(C)cc3c2=O)s1,"Cathepsin B (CTSB, Homo sapiens, UniProt P07858)",enzyme activity,inhibitor,,118
NC(=O)c1ccc(C(=O)NOCc2ccc(C(=O)c3ccccc3)cc2)cc1,SIRT6,enzyme activity,inhibitor,fluorescence,2.8
CCOC(F)(F)c1nnc2cnc(-c3cnc(OCC(F)(F)F)c(F)c3)cn12,"Sodium channel protein type 5 subunit alpha (SCN5A, Homo sapiens, UniProt Q14524)",ion current,inhibitor,patch clamp,0.989
C=C(C)[C@H](CC=C(C)C)Cc1c(O)cc(O)c2c1O[C@H](c1ccc(O)cc1O)CC2=O,"Fatty acid synthase (FASN, Gallus gallus, UniProt P12276)",enzyme activity,inhibitor,radiometric,6.7
Cc1ccc(CONC(=O)c2ccc(C(N)=O)cc2)cc1,SIRT6,enzyme activity,inhibitor,fluorescence,7.71
CCCC#Cc1ccc2c(n1)[nH]c1ccccc12,ALK,enzyme activity,inhibitor,ELISA,> 10
CCn1ncc2c1-c1cnc(N)c(c1)O[C@H](C)c1cc(F)ccc1-c1nn(C)nc1C2,"Angiopoietin-1 receptor (TEK, Homo sapiens, UniProt Q02763)",enzyme activity,inhibitor,radiometric,0.28
CN(Cc1ccc(NC(=O)C2=Cc3cc(-c4ccc(OCCCCCCCF)cc4)ccc3CCC2)cc1)C1CCOCC1,CCR2,calcium signal,antagonist,,0.0011
Cc1ccc(C(=O)Nc2ccc(Oc3cc4cnn(C)c4cc3-c3cn[nH]c3)c(F)c2)c(=O)n1-c1ccc(F)cc1,"Vascular endothelial growth factor receptor 3 (FLT4, Homo sapiens, UniProt P35916)",enzyme activity,inhibitor,radiometric,0.023
NC(=O)c1ccc[n+]([C@@H]2O[C@H](COP(=O)([O-])OP(=O)(O)OC[C@H]3O[C@@H](n4cnc5c(N)ncnc54)[C@H](O)[C@@H]3O)[C@@H](O)[C@H]2O)c1,"Protein mono-ADP-ribosyltransferase PARP14 (PARP14, Homo sapiens, UniProt Q460N5)",enzyme activity,inhibitor,,110
CN(Cc1ccc(NC(=O)C2=Cc3cc(-c4ccc(OCCCF)cc4)ccc3CCC2)cc1)C1CCOCC1,CCR2,calcium signal,antagonist,,0.13
NC(=O)c1ccc(C(=O)NOCc2ccc(Sc3ccccc3Cl)c(C(F)(F)F)c2)cc1,SIRT6,enzyme activity,inhibitor,fluorescence,3.82
COc1ccc2c(Oc3ccc4c(C(=O)Nc5ccccc5N)cccc4c3)ccnc2c1,FYN,enzyme activity,inhibitor,,> 0.5
